For data set [1], the target named is T1, Fatty-acid amide hydrolase 1 (Rattus norvegicus, UniProt P97612).
T1 sequence (P97612 whole entry): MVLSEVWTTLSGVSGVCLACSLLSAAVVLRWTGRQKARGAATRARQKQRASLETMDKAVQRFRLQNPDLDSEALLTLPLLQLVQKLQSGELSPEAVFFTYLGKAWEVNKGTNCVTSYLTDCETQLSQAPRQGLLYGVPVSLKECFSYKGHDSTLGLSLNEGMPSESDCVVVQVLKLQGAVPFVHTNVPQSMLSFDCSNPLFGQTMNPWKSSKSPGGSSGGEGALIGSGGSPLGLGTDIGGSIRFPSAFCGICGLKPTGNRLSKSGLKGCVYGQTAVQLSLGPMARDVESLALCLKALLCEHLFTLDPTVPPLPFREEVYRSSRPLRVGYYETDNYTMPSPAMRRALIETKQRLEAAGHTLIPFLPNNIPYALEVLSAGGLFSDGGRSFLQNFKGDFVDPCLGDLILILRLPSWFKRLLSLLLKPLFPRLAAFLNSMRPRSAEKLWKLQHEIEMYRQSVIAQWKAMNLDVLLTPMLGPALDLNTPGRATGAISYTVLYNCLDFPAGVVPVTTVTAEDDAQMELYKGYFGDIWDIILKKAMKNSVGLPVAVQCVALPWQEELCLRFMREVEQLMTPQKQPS
In words: Apparent inhibition of rat FAAH using AMCAA as substrate after 30 mins by fluorescence assay. In outline: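 Rat FAAH enzyme fraction (125–250 ng final) was reacted with AMCAA substrate across a range of compound concentrations at 37 °C. Buffer: 125 mM Tris-HCl pH 9.0, 1 mM EDTA, 0.4 mM HEPES, 0.2% glycerol, 0.02% Triton X-100, 0.3% fatty acid free BSA. Fluorescence read at ex 355/em 460 nm, scaled to solvent (100%) and zero-time (0%). IC50 determined at a 30 min reaction.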

Data set [2] addresses T2, Fatty-acid amide hydrolase 1 (Homo sapiens, UniProt O00519).
T2 sequence (O00519 whole entry): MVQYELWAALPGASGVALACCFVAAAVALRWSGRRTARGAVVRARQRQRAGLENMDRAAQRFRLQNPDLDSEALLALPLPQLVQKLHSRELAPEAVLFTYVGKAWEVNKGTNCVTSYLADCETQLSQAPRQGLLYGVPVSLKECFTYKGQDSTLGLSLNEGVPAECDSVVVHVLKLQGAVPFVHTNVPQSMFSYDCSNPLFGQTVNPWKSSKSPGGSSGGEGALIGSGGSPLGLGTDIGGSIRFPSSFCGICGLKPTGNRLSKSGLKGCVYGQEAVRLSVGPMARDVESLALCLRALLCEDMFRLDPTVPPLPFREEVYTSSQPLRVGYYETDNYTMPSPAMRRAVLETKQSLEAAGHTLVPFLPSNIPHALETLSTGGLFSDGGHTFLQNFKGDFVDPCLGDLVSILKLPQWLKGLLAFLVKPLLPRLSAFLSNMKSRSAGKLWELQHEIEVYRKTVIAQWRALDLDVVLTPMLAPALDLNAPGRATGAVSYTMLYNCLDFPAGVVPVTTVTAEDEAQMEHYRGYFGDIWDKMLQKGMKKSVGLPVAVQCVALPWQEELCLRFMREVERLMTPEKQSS
The experiment in a line: Apparent inhibition of human FAAH expressed in CHOK1 cells using AMCAA as substrate after 30 mins by fluorescence assay. Type of data set: cell-based, CHO-K1. A digest of the protocol: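 Enzyme source: CHO-K1 cells stably expressing human FAAH cloned from a human brain library, grown in Ham's F-12 with 10% FBS and 800 µg/mL G418, then homogenized in 10 mM Tris, 1 mM EDTA, 10 mM MgCl2. Fraction (125–250 ng final) was incubated with AMCAA at 37 °C in Tris-HCl pH 9.0 buffer with BSA. Fluorescence read at ex 355/em 460 nm; solvent = 100%, zero-time count = 0%. IC50 from a 30 min reaction.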

The nature of data set [3]: Solubility of the compound in aqueous buffer at pH 6.8 by HPLC analysis. The class given is physicochemical. A digest of the protocol: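 Small volumes of compound DMSO solution were added to aqueous buffer at pH 6.8 and incubated. Precipitate was removed by filtration, and the filtrate concentration was measured by HPLC.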
In the next data set the test system is Mus musculus. In words: Analgesic activity in ICR mouse assessed as inhibition of acetic acid-induced writhing at 10 mg/kg, po pretreated for 60 mins followed by acetic acid-challenge measured for 20 mins relative to control. Type of data set: functional. In outline: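 Mice received compound po at 10 mg/kg as a suspension in 0.5% methylcellulose (10 mL/kg). After 60 min, 0.6% (v/v) acetic acid (10 mL/kg) was given ip. Each mouse was then placed alone in an observation chamber. Treated mice were compared with vehicle-treated mice by Student's t-test.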
A general note: Writhing tests count abdominal constrictions after an irritant is injected.

Data set [4] addresses T3, Fatty-acid amide hydrolase 1 (Homo sapiens) (UniProt O00519).
T3 sequence (whole entry): T2 sequence (O00519 whole entry)
In words: Irreversible inhibition of FAAH (unknown origin) using AMCAA as substrate at 10 nM by fluorescence assay. The note with it: TDE = time-dependent effect.

For data set [5], the system named is Rattus norvegicus. The experiment in a line: Analgesic activity in po dosed Sprague-Dawley rat complete Freund's adjuvant-induced inflammatory pain model assessed as attenuation of tactile allodynia administered for 5 days measured 4 hrs after treatment. The class given is functional, organism-based. The note with it: in the assay text read “administered 5 days after CFA injection” for “administered for 5 days”. In outline: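 Six-week-old male Sprague Dawley rats received 150 µL CFA into the plantar surface of the right hind paw; sham rats got liquid paraffin instead. Five days after injection, a single oral dose of 1, 3 or 10 mg/kg was given, with 0.5% methylcellulose as vehicle. Ipsilateral tactile allodynia was scored blinded with von Frey filaments 4 h post-dose. Mean and SE, 8–10 rats.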

The subject of data set [6] is Brain. The experiment in a line: AUC in rat brain at 0.3 mg/kg, po by LC/MS/MS analysis. The class given is ADME, organism-based. Further details: dose 0.3 mg/kg, route oral. As to conditions: in vivo. A digest of the protocol:
(§1)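 Rats given single oral doses of 0.03, 0.3 or 3 mg/kg as a suspension in 0.5% methylcellulose. Brain drug levels were measured by LC/MS/MS over time, and AUC is reported in ng h/g. Each value is the mean of n = 3.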

Data set [7] is described as follows: Ratio of drug level in brain to plasma in rat at 3 mg/kg, po. The class given is ADME, organism-based. More on the design: dose 3 mg/kg, route oral. The note with it: read-out: BPR. In outline:
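Rats were dosed orally at 0.03, 0.3 or 3 mg/kg as a suspension in 0.5% methylcellulose. Compound levels in plasma and brain were quantified by LC/MS/MS. Cmax, Tmax and AUC are means of n = 3.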

Data set [8] has as its system Brain. In words: AUC in rat brain at 0.03 mg/kg, po by LC/MS/MS analysis. As to conditions: in vivo. Type of data set: ADME, organism-based. Further details: dose 0.03 mg/kg, route oral. A digest of the protocol: as §1
Data set [9] concerns Rattus norvegicus. In words: Analgesic activity in po dosed Sprague-Dawley rat sciatic nerve injury-induced neuropathic pain model assessed as attenuation of tactile allodynia administered for 7 days measured 2 hrs after treatment. The class given is functional, organism-based. The note with it: in the assay text read “administered 7 days after nerve injury” for “administered for 7 days”. A digest of the protocol:
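Seven-week-old male Sprague Dawley rats under pentobarbital had the right common peroneal nerve tightly ligated with 4-0 silk and transected distally; in sham rats the nerve was exposed only. Seven days later, rats got an oral dose of 1, 3 or 10 mg/kg or 0.5% methylcellulose vehicle. Ipsilateral tactile allodynia was scored blinded with von Frey filaments 2 h post-dose. Mean and SE, 8 rats.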

For data set [10], the system named is Brain. In words: AUC in rat brain at 3 mg/kg, po by LC/MS/MS analysis. Type of data set: ADME, organism-based. More on the design: dose 3 mg/kg, route oral. As to conditions: in vivo. In outline: as §1

Here are results for twelve compounds from ChEMBL document CHEMBL3112484, “Design, synthesis, and biological evaluation of a series of piperazine ureas as fatty acid amide hydrolase inhibitors” (Bioorg Med Chem, 2014).

≈ marks a conversion by molar mass, not a printed value.

The IC50 is the concentration that gives 50% inhibition. For `O=C(Nc1cccnn1)N1CCN(c2cc(-c3ccc(F)cc3F)ncn2)CC1`, the IC50 in [1] was 1.7 nM; in data set [2], 1.5 nM.

`O=C(Nc1cccnn1)N1CCN(c2cccc(-c3ccc(F)cc3F)n2)CC1`: the IC50 in [1] turned out to be 13 nM; in data set [2] it was 36 nM.

The term solubility denotes how much of the substance goes into solution per volume. Higher therefore signals a readily soluble substance. For the compound `O=C(Nc1cccnn1)N1CCN(c2nccc(-c3ccc(F)cc3F)n2)CC1`, the IC50 in [1] is 0.43 nM; in data set [2] it was 1.1 nM. Also, the solubility in data set [3] was determined as 0.85 µg/mL (≈ 2.14 µM).

For the compound `O=C(Nc1cccnn1)N1CCN(c2ccnc(-c3ccc(F)cc3F)n2)CC1`, the figures for the half-inhibitory concentration (IC50) in data set [1] and in data set [2] were 34 nM and 23 nM, respectively. The same compound yielded a solubility in data set [3] of 52 µg/mL (≈ 131 µM).

With `O=C(Nc1cccnn1)N1CCN(c2cncc(-c3ccc(F)cc3F)c2)CC1`, the IC50 in data set [1] is 74 nM; in data set [2], 140 nM.

As usually defined, the inhibition in vivo is the drop in the measured response relative to a control, in per cent. For `O=C(Nc1cccnn1)N1CCN(c2nccc(-c3ccc(F)c(F)c3)n2)CC1`, in the data set with Mus musculus, the inhibition in vivo at 10 mg/kg amounted to 34.7%. Moreover, in data set [4], the inhibition result was “tde”. For the same compound, the values for the half-inhibitory concentration (IC50) in [1] and in [2] were 0.28 nM and 0.72 nM, respectively. Further, the Activity entry with Rattus norvegicus [5] and in the data set on Rattus norvegicus [9] was “Dose-dependent effect” each time. The AUC with Brain [6] turned out to be 898 ng·h/g; with Brain [8], 0 ng·h/g; in the data set with Brain [10] it was 15955 ng·h/g. For the same compound, the Kp in data set [7] was determined as 2. In [3], this compound displayed a solubility of 3.1 µg/mL (≈ 7.8 µM).

Turning to `CCCCC/C=C\C/C=C\C/C=C\C/C=C\CCCC(=O)NCCO` [ANANDAMIDE], the figures for the AUC with Brain [6], with Brain [8] and with Brain [10] were 232.9 ng·h/g, 64.3 ng·h/g and 311.6 ng·h/g, respectively.

As for `O=C(Nc1cccnn1)N1CCN(c2cc(-c3ccc(F)cc3F)ccn2)CC1`, the IC50 is 4.3 nM in data set [1] and 2.2 nM in data set [2].

On to `O=C(Nc1cccnn1)N1CCN(c2nccc(-c3cc(F)ccc3F)n2)CC1`, for which the inhibition in vivo at 10 mg/kg in the data set on Mus musculus amounted to 2.2%. Also, the IC50 in data set [1] was 0.17 nM; in [2], 0.025 nM. In data set [3], this compound showed a solubility below 0.06 µg/mL.

For the compound `O=C(Nc1cccnn1)N1CCN(c2ccnc(-c3ccc(F)cc3F)c2)CC1`, the figures for the IC50 in [1] and in data set [2] were 12 nM and 28 nM, respectively.

Regarding `O=C(Nc1cccnn1)N1CCN(c2nccc(-c3cc(F)cc(F)c3)n2)CC1`, the inhibition in vivo at 10 mg/kg with Mus musculus was 0.9%. In addition, the IC50 in [1] came to 0.34 nM; in [2] it was 0.08 nM. In data set [3], this compound came in with a solubility of 0.1 µg/mL (≈ 0.252 µM).

As for `O=C(Nc1cccnn1)N1CCN(c2nccc(-c3cccc(F)c3F)n2)CC1`, the inhibition in vivo at 10 mg/kg in the data set on Mus musculus stood at 18.9%. In addition, the IC50 in data set [1] is 1.2 nM; in data set [2], 0.072 nM. For the same compound, the solubility in [3] stood at 0.16 µg/mL (≈ 0.403 µM).
